Screening data (PubChem)
NR2E3 ag-1 – activates human NR2E3 receptor; Q9Y5X4; hit rate 0.35% among 360,000; inhibition of corepressor binding, % at 3.98 µM; CHO-S Gal4-NCOR/VP16-NR2E3 two-hybrid, luciferase;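 active = inhibition above the mean of all tested compounds plus 3 SD, cut at about 70% in these data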;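 note: 0% = DMSO with NR2E3 transfected cells and 100% = cells lacking NR2E3 construct; higher means lower luciferase signal from less NR2E3 corepressor binding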
Target sequence (Q9Y5X4 whole entry, looked up, the tested form may be a part): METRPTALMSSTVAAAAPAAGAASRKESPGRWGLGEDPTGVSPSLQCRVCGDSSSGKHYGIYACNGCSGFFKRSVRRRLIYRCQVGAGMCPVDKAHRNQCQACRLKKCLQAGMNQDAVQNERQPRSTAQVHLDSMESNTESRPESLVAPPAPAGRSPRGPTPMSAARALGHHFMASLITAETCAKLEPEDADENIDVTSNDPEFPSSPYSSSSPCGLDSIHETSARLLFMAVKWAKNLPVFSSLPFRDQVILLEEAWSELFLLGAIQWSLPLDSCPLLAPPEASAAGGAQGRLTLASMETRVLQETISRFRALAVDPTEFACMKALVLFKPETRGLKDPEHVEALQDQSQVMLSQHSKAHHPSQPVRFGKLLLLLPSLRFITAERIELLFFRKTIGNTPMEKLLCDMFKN
NadD block – inhibitors of Staphylococcus aureus NadD; inhibition, % at 20 µM; hit rate 0.78% among 360,000; AID 602399; purified NadD enzyme, colorimetric absorbance read-out; in the data active = inhibition above about 26%
MsrA inhibitor – inhibitors of bovine MsrA. inhibition, % at 15.5 µM. purified bovine MsrA, absorbance read-out. hit rate 0.75% among 360,000; in the data active = inhibition above about 4.5%;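 note: 0% = vehicle wells with enzyme and 100% = reference inhibitor wells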
NR2E3 ag-2 – activates human photoreceptor nuclear receptor NR2E3; Q9Y5X4; GST-NR2E3/biotin-RetCOR TR-FRET, 1536-well; inhibition of corepressor binding, % at 4.78 µM; hit rate 0.12% among 320,000;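 active = percent inhibition above the cutoff of mean plus 3 SD of all tested compounds, set per screening campaign, cut at about 20% in these data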;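 note: 0% = DMSO wells and 100% = biotin wells as full block of FRET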
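Material: NR2E3–RetCOR corepressor complex / Incubation: Compound–protein incubation for 5 h at 4 °C / Dosing: compound at 4.8 µM, single dose / Detection: time-resolved FRET / Benchmarks: high control biotin, low control 0.6% DMSO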
bovine MsrA act – activators of bovine methionine sulfoxide reductase A; hit rate 0.3% among 360,000; AID 602163; purified bovine MsrA, absorbance read-out; activation, % at 10.6 µM; in the data active = activation above about 7.5%;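 note: 0% = vehicle and 100% = reference activator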
GalR3 antag – human GalR3 antagonism. inhibition, % at 3 µM. HEK293 GalR3-CNG cAMP membrane potential fluorescence; galR3 body fused to GalR1 C-terminus. O60755. AID 651719. hit rate 0.44% among 360,000;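 active = inhibition above the screen-wide average plus 3 SD, cut at about 13% in these data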;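 note: forskolin and galanin both at EC90 stimulate the cells; cAMP rise reported by CNG channel membrane potential dye signal; 0% = forskolin plus galanin with DMSO and 100% = forskolin alone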
Target sequence (O60755 1-299 limits assumed): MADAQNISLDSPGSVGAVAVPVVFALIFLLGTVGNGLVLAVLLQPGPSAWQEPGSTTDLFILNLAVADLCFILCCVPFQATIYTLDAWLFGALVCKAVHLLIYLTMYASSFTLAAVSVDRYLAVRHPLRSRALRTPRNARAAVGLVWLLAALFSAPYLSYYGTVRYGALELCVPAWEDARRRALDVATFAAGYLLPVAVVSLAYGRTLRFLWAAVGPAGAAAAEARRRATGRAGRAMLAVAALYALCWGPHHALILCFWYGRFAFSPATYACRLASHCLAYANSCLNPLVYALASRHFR
NR2E3 ag conf – NR2E3 agonism confirmed in two-hybrid assay | shares compounds with NR2E3 ag-1 | CHO-S mammalian two-hybrid NR2E3-NCOR, luciferase luminescence | inhibition, % at 3.98 µM | hit rate 51% among 2,300;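 active = average inhibition above a cutoff equal to the mean inhibition of all tested compounds plus one SD, cut at about 70% in these data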;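 note: 0% = DMSO in NR2E3 cells and 100% = DMSO in cells lacking NR2E3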
VP16 counter – reduces GAL4-VP16 reporter signal in NR2E3 counterscreen; hit rate 29% among 2,300; CHO-S GAL4-VP16 luciferase reporter, luminescence; inhibition, % at 3.98 µM; shares compounds with NR2E3 ag-1;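 active = mean inhibition above a cutoff equal to the average over all tested compounds plus one standard deviation, cut at about 70% in these data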;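 note: luciferase from a UAS reporter driven by GAL4-VP16 transactivation; 0% = DMSO with VP16-transfected cells and 100% = DMSO with cells lacking VP16; higher means less reporter light so more repression of VP16 activity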
An asterisk follows results filed as active; x = no result given. A selection: hits, their analogues and other compounds. The true share with any hit is near 2.5%.

SMILES	NR2E3 ag-1	NadD block	MsrA inhibitor	NR2E3 ag-2	bovine MsrA act	GalR3 antag	NR2E3 ag conf	VP16 counter
O=C(CCCc1nc(-c2ccccc2Cl)no1)NC1CCCC1	61.8	2.8	0.1	-1.1	-2.8	-1.9	60.0	56.1
CCC1CCCCN1S(=O)(=O)c1ccc(NC(=O)c2ccncc2)cc1 (stereo unspecified)	95.8*	-4.9	-1.1	1.3	-2.3	-1.0	66.6	62.8
COc1ccc(C(=O)Nc2cnn(Cc3ccc(Cl)cc3)c2)cc1OC	63.3	-0.4	-0.5	-0.4	-11.3	-11.4	63.3	10.8
O=C(O)/C=C/c1cn(-c2ccccc2)nc1-c1cccc([N+](=O)[O-])c1	-12.5	-5.3	-0.8	-2.7	-1.7	-1.1	x	x
CN(C)C(=O)c1ccc2c(c1[N+](=O)[O-])C(=O)c1ccccc1C2=O	-36.7	7.0	0.7	0.1	-2.6	-2.1	x	x
CC(C)Cc1nnc(NC(=O)CCC(=O)NC2CCCCC2)s1	-4.7	-0.8	0.8	4.9	-2.8	2.6	x	x
O=c1cc(C(F)(F)F)nc(SC/C=C/c2ccccc2)[nH]1	51.9	-0.3	x	1.2	-1.7	x	76.6*	29.0
CC(=O)n1cc(C(C[N+](=O)[O-])SCCN)c2ccccc21 (stereo unspecified)	-10.5	0.4	x	-1.3	-1.2	x	x	x
COc1cccc(OC)c1OCCCCCc1c(C)n[nH]c1C	52.9	-5.9	-0.1	3.3	-1.5	1.2	25.1	7.5
C/C(=N\NC(=S)NCCc1ccccc1)c1ccc(O)cc1O	77.7*	6.1	2.5	-0.2	-1.4	-8.4	-16.8	8.5
CCN(CC)c1ccc(-c2nn3c(-c4ccccc4OC)nnc3s2)cc1	57.0	-1.4	x	1.1	-10.0	x	-38.2	7.8
CCC(C(=O)NCCC(C)C)n1ccc2cc(S(=O)(=O)N3CCCCC3)ccc21 (stereo unspecified)	59.5	-3.8	x	-0.6	-2.1	x	49.1	46.8
Cc1nn(C)c(C)c1CN(C)C(=O)C1c2ccccc2Oc2ccccc21	-0.3	-2.7	0.2	-0.7	-2.9	-4.2	x	x
Nc1cccc2nc3ccccc3cc12	-43.3	-1.3	x	6.0	-0.9	x	x	x
CCc1ccc([C@@H]2CC=C(C(=O)O)[C@H](c3ccc(C(C)(C)C)cc3)N2S(=O)(=O)c2ccc(C)cc2)cc1	92.6*	23.0	0.1	x	0.5	-9.6	95.5*	61.7
O=C(c1cc2nc(-c3ccc(F)cc3)cc(C(F)(F)F)n2n1)N1CCCCC1c1cccnc1 (stereo unspecified)	51.8	2.0	0.6	-0.3	-0.7	0.4	87.7*	66.0
CCCc1ccc(S(=O)(=O)NCCc2ccncc2)cc1	45.4	-7.2	-1.2	3.5	-1.3	-7.5	x	x
Cc1cc(NC(=O)c2ccc(Cn3nc(C)c(Br)c3C)o2)no1	-0.4	-2.5	-0.1	7.6	-0.4	-3.7	x	x
NC(=O)c1cc(-c2ccccc2)nc2ccc(Br)cc12	4.0	2.3	1.3	1.3	-1.6	-2.6	x	x
CC(C)(C)c1ccc(/C=N/Nc2ccc(C(=O)O)cc2)cc1	50.2	4.6	2.9	-0.3	-3.6	-4.4	64.5	-33.2
O=C(CCCc1ccccc1)c1ccc2c(c1)OCCO2	64.2	-4.4	-0.5	1.9	-0.1	-9.9	21.2	12.3
Cc1nc(NC(C)c2ccccc2)c2oc3ccccc3c2n1 (stereo unspecified)	62.1	-5.5	0.4	0.5	1.0	-3.2	80.8*	66.1
Nc1ncnc2c1ncn2C1O[C@H](CO)[C@@H](O)[C@@H]1O (stereo partly specified)	14.1	-2.7	-1.0	3.4	-0.2	-0.8	x	x
O=C(NCCc1ccccc1)c1ccc2c(c1)OCCCO2	87.4*	-1.0	-0.7	0.7	-0.5	-2.8	66.0	57.2
COc1cnc(-c2ccccn2)nc1Sc1ccc(C)cc1	94.0*	7.0	1.5	0.7	-2.0	-8.7	42.0	29.7
SMILES	NR2E3 ag-1	NadD block	MsrA inhibitor	NR2E3 ag-2	bovine MsrA act	GalR3 antag	NR2E3 ag conf	VP16 counter
CCc1nnc(NC(=O)c2nc(S(=O)(=O)Cc3ccc(C)cc3)ncc2Cl)s1	53.9	0.7	0.7	3.1	-2.2	-6.6	58.6	12.8
COc1cccc(NS(=O)(=O)c2ccc3c(c2)CCN3C(C)=O)c1	67.1	-2.7	0.0	-1.1	2.5	-12.7	61.8	59.4
COc1ccc(C(O)c2nc(-c3ccoc3)cs2)cc1 (stereo unspecified)	-5.3	1.2	-0.5	x	-0.2	-6.4	x	x
CC(=O)c1ccc(N2CCN(C(=O)C3CCN(S(=O)(=O)c4ccc5c(c4)CC(C)N5C(C)=O)CC3)CC2)cc1 (stereo unspecified)	3.5	3.1	2.5	0.7	-5.8	-7.3	x	x
COc1cc(C)c(NC(=O)COc2cccc3c2OC(C)(C)C3)cc1OC	62.3	0.7	x	-3.8	-3.1	x	9.7	40.6
CCCOc1ccc(C(=O)NC(=S)NNC(=O)c2c(-c3ccccc3)noc2C)cc1	-51.7	0.8	0.5	1.6	-1.6	6.4	x	x
CCOc1ccccc1NC(=O)c1ccc(OCC)c([N+](=O)[O-])c1	-28.7	-5.9	-0.8	-0.9	-8.4	-2.3	x	x
CCC(c1nnnn1Cc1ccc(F)cc1)N1CCN(C)CC1 (stereo unspecified)	-8.2	3.2	2.0	-2.5	-0.8	-3.4	x	x
CCOC(=O)N1CCC(NC(=O)C2CCCN(Cc3nc(-c4cccc(C)c4)oc3C)C2)CC1 (stereo unspecified)	74.9*	-7.9	-0.5	1.3	1.3	-5.2	75.6*	68.0
COc1ccc(CNC(=O)CCN2C(=S)NC(C)(C)CC2C)cc1 (stereo unspecified)	2.4	-1.9	1.9	-2.2	-6.0	5.1	x	x
CCN(CC)C(=O)C1CCCN(C/C=C/c2ccccc2[N+](=O)[O-])C1 (stereo unspecified)	-66.8	-17.2	0.4	-0.4	-4.5	-10.7	x	x
Cc1ccc(-n2c(-c3ccc(Br)cc3)c[n+]3c2CCc2ccc4cccnc4c2-3)cc1	83.1*	3.7	-0.7	-6.5	-2.5	-1.9	98.7*	72.0*
O=S(=O)(c1ccccc1)N1CCC(n2nnc3cc(F)ccc32)CC1	6.5	-8.2	1.8	0.9	-9.4	-1.2	x	x
CC(C)(C)c1ccc(-n2ncc3c2CCCC3NC(=O)CN2CCCCC2=O)cc1 (stereo unspecified)	58.5	-1.6	-0.3	-5.4	-3.4	0.5	14.9	39.4
Cc1cccc(C(C(=O)NC2CCCCC2)N(Cc2cccnc2)C(=O)c2csnn2)c1 (stereo unspecified)	-40.2	0.6	-0.2	-0.4	-1.6	-7.2	x	x
O=S(=O)(c1cc(Cl)ccc1Br)N1CCCCC1	-15.7	-4.5	-0.8	2.6	-2.7	-6.3	x	x
Cc1ccc(S(=O)(=O)N(C)C)cc1NC(=O)C(C)N(C)Cc1sccc1C (stereo unspecified)	60.1	-0.3	-1.4	0.2	-1.3	-3.7	36.8	30.7
O=C(Nc1ccc(-n2ccc(C(F)(F)F)n2)cc1)Nc1cccc(Cl)c1	81.6*	-9.8	1.8	-1.5	-2.6	-8.9	98.6*	75.5*
